From PubChem
KCNQ1 pot = potentiators or activators of KCNQ1 channel, primary screen, cell-based, thallium flux, high-throughput | AID 2648, 2010 | B-score at 10 µM | 310,000 compounds, 0.35% hits | CHO-K1 KCNQ1, thallium flux FluxOR fluorescence; hits give high values;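 active means fluorescence ratio B-score, a plate-corrected score, at least three library SD, with initial intensity B-score within 5 SD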
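Doses: Single concentration per compound, DMSO matched to controls | Test system: KCNQ1-transfected CHO-K1 cells | Timing: 90 min dye loading and 20 min compound exposure, both at room temperature | Measured by: Kinetic FluxOR thallium fluorescence, 10-s 1-Hz baseline, 110-s post-stimulus read | Medium: Assay buffer with matched DMSO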
KCNQ1 inh = inhibitors of human KCNQ1 channel, primary screen, cell-based, thallium flux, high-throughput; B-score at 10 µM; Potassium voltage-gated channel subfamily KQT member 1 (Homo sapiens), P51787; 310,000 compounds, 1.3% hits; CHO-K1 KCNQ1, FluxOR thallium flux fluorescence; hits give high values;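 active means compounds whose thallium flux B-score, printed positive for inhibition, exceeds three library SD while starting fluorescence stays within three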;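 further: channel opened by potassium depolarization with thallium stimulus after 20 min compound exposure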
Cl transport mod = KCC2 cotransporter modulators, thallium flux, primary screen, cell-based, HEK293 KCC2, FluoZin-2 fluorescence, MLSMR | Solute carrier family 12 member 5 (Homo sapiens), Q9H2X9 | KCC2 cells, thallium flux FluoZin-2 fluorescence | B-score of Tl+ flux slope (higher = more flux/activation; lower = inhibition) at 10 µM | 190,000 compounds, 2.2% hits;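 active means thallium flux slope and its plate-corrected score both differing from the plate sample mean at a set confidence after two filtering rounds, in either direction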;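 further: slope of fluorescence scaled to starting intensity during 10 to 20 s after thallium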
KCNK9 inh = KCNK9 potassium channel inhibitors, primary screen, HEK293 cells, thallium flux. 310,000 compounds, 1.2% hits. Potassium channel subfamily K member 9 (Homo sapiens), Q9NPC2. B-score at 10 µM. FluxOR thallium flux fluorescence; hits give low values;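 active means ratio B-score over 3 SD below the library mean, with starting fluorescence within 5 SD of its mean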;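 further: negative B-score means less thallium flux so channel inhibition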
hERG rescue = hERG rescue from dofetilide block, primary screen, cell-based, CHO-hERG, FluxOR thallium flux, dofetilide IC70. 310,000 compounds, 0.51% hits. dofetilide IC70 present. Voltage-gated inwardly rectifying potassium channel KCNH2 (Homo sapiens), Q12809. AID 1511, 2009. activation (rescue from dofetilide block), less the hit threshold, % at 10 µM;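 active means activation above the mean of controls blocked by dofetilide plus 5 SD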;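 further: thallium influx through hERG after potassium depolarization seen as dye fluorescence rise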
KCNK3 inh = human KCNK3 channel inhibitors, primary screen, CHO cells, FluxOR thallium flux, B-score; FluxOR fluorescence; hits give low values; B-score at 10 µM; 340,000 compounds, 0.84% hits;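 active means B-score under library mean minus 4 SD, starting fluorescence ratio at most library mean plus 5 SD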;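 further: more negative B-score means stronger inhibition of thallium flux through KCNK3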
KCNK9 inh conf = KCNK9 potassium channel inhibitors, confirmation, HEK293 cells, thallium flux, duplicate. AID 492992, 2010. FluxOR thallium flux fluorescence. inhibition, % at 10 µM. 4,900 compounds, 43% hits. shares compounds with KCNK9 inh;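 active means thallium signal inhibited by more than 5 SD of the compound-free buffer control wells, on both duplicate plates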;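 further: 0% = assay buffer control wells without compound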
Kir21 sel = mouse Kir2.1 channel inhibition, confirmation, selectivity assay for KCNK9 modulator project, cell-based, HEK293, thallium flux; shares compounds with KCNK9 inh; Kir2.1 cells, FluxOR thallium flux fluorescence; inhibition, % at 10 µM; 4,900 compounds, 4% hits;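 active means thallium signal drop more than 5 SD beyond the mean of the no-compound control wells, seen in both duplicate plates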;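 further: signal is fluorescence rise after thallium addition divided by baseline fluorescence; plate controls were assay buffer only for no effect and full block by chlorpromazine control for full effect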
Target sequence (P35561 whole entry, looked up): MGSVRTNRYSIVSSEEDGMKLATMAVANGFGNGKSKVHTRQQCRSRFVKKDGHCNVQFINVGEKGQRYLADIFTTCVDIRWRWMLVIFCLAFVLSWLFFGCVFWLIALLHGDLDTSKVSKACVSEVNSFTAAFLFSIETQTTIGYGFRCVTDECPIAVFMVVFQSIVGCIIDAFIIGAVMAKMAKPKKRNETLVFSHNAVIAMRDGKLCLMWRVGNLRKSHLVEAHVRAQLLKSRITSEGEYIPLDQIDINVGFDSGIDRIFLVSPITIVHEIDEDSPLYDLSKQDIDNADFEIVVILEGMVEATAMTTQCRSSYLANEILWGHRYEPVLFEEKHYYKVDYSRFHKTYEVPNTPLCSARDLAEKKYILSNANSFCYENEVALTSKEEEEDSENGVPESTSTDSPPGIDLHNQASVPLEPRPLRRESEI
HEK293 Tl ctr = thallium flux in non-induced HEK293 cells, confirmation, counter-screen for KCNK9 inhibitor project, cell-based, second counter screen, non-induced KCNK9-HEK293 | FluxOR thallium flux | AID 492997, 2010 | shares compounds with KCNK9 inh | inhibition, % at 10 µM | 4,900 compounds, 40% hits;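 active means thallium signal drop beyond 5 SD of the untreated control mean, on both duplicate plates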;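 further: plate controls were buffer only IC0 wells for no effect and SID17386958 at its maximal inhibitory level for full effect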
* marks the source's active call; other numbers are inactive results; i = inactive; nt = no result shown. Only some compounds are listed: those with a hit (about 4.1% of all), similar ones and a draw of the others.

SMILES | KCNQ1 pot | KCNQ1 inh | Cl transport mod | KCNK9 inh | hERG rescue | KCNK3 inh | KCNK9 inh conf | Kir21 sel | HEK293 Tl ctr
COc1cc(NC(=O)c2cc([N+](=O)[O-])ccc2NC(=O)CN2CCN(c3ccccn3)CC2)cc(OC)c1 | i | i | nt | i | -7 | i | nt | nt | nt
Cc1ccc(C2CC(c3ccccc3)=NN2c2ccccc2)o1 (configuration not stated) | i | 8* | -0.054 | -9.1* | -12 | i | 41%* | i | 30%*
COc1ccc(CNC(=O)CN(c2cc(C)cc(C)c2)S(=O)(=O)c2c(C)noc2C)cc1 | i | i | 0.012 | -8.6* | -6 | i | i | i | i
CCOC(=O)c1cc(NC(=O)Nc2ccc(Br)cc2)c(C)nc1C | i | i | -0.054 | i | -5 | i | i | i | i
CCN(CC)S(=O)(=O)c1ccc(N2CCOCC2)c(NC(=O)c2cc3ccccc3oc2=O)c1 | i | i | nt | -12* | -1 | i | 55%* | i | i
CCn1c(=O)c(C(=O)NCCc2ccc(Cl)cc2)c(O)c2ccccc21 | i | i | nt | i | -6 | i | nt | nt | nt
Cc1cc(NC(=O)CSc2nc3ccccc3c(=O)n2Cc2ccccc2)no1 | i | i | nt | i | -8 | i | nt | nt | nt
Cc1cc(C)c2nc(NNC(=O)c3ccc(S(=O)(=O)N4CCCC(C)C4)cc3)sc2c1 (configuration not stated) | i | i | 0.3 | i | -12 | i | i | i | i
CC(=O)N1CCN(C(=S)NC(=O)c2c(-c3ccccc3Cl)noc2C)CC1 | i | i | 1.3 | i | -11 | i | nt | nt | nt
CCc1ccc(NC(=O)COc2ccc(F)cc2C(=O)c2cnn(-c3ccccc3)c2)cc1 | i | i | 0.1 | i | -10 | i | i | i | i
CC(C)CN(CCOc1cccc(N2C(=O)C3=C(CCCC3)C2=O)c1)CC(C)C | i | i | 0.0023 | i | -9 | i | i | i | i
C=CCC1(CC=C)CCCN1C(=O)c1cc(COc2cccc(OC)c2)on1 | i | i | nt | i | -5 | i | i | i | i
O=C(N/N=C/c1cccnc1)c1cc2c(ccc3ccccc32)o1 | i | i | nt | i | -6 | i | nt | nt | nt
O=C(CCS(=O)(=O)Cc1ccccc1)N1CCc2ccccc2C1 | i | i | -0.39 | i | -8 | i | i | i | i
COc1ccc(-c2cc3ncnc(Cl)c3s2)cc1 | i | i | nt | i | -7 | i | nt | nt | nt
O=c1/c(=C/c2ccccn2)sc2nc3ccccc3n12 | nt | nt | nt | nt | nt | i | nt | nt | nt
CCOc1ccc(Br)cc1S(=O)(=O)NC1=NCCCCC1 | nt | nt | nt | nt | nt | i | nt | nt | nt
CN(C)c1ccc(NC(=O)CN2CCc3ccccc3C2)cc1 | i | i | nt | i | -6 | i | nt | nt | nt
COc1ccc(NC(=O)C23CC4CC(C2)CC(c2ccccc2)(C4)C3)c(OC)c1 | i | i | 0.4 | i | -2 | i | i | i | i
O=C(NCCc1nccs1)C1CCC(=O)N(Cc2cccc(C(F)(F)F)c2)C1 (configuration not stated) | i | i | nt | i | -2 | i | nt | nt | nt
CC1Cc2ccccc2N1C(=O)C1CCCN(S(=O)(=O)c2cccc3nsnc23)C1 (configuration not stated) | i | i | -0.11 | i | -10 | i | i | i | i
CCN(CC)S(=O)(=O)c1cccc(-c2nnc(SCCOc3ccc(Cl)cc3)o2)c1 | i | i | -0.44 | -10* | -4 | i | 48%* | i | i
COC(=O)c1cc(OC)c(OC)cc1NC(=S)N1CCN(C/C=C/c2ccccc2)CC1 | i | i | -1.5 | i | -11 | i | i | i | i
CCN(Cc1ccccc1)c1ccc(/C=C(\C#N)c2ccccn2)cc1 | i | i | -1.4 | i | -9 | i | nt | nt | nt
COc1ccccc1N1C(=O)N(CC(=O)C(C)(C)C)c2ccccc2S1(=O)=O | i | i | nt | i | -4 | i | nt | nt | nt
SMILES | KCNQ1 pot | KCNQ1 inh | Cl transport mod | KCNK9 inh | hERG rescue | KCNK3 inh | KCNK9 inh conf | Kir21 sel | HEK293 Tl ctr
O=C(COC(=O)c1cc(-c2ccccc2Cl)nc2ccccc12)Nc1ncc(C(F)(F)F)cc1Cl | i | i | -0.69 | i | -6 | i | nt | nt | nt
Brc1cccc(OCCN2CCc3ccccc3C2)c1 | i | i | nt | i | -9 | i | i | i | i
CCOC(=O)c1ccc(N/C(=N\S(=O)(=O)c2ccccc2C)c2ccccc2)cc1 | i | i | -0.064 | -8.4* | -18 | i | 39%* | i | 28%*
COc1cc(C)ccc1OCCOCCOc1c(C)cc(C)cc1Br | i | i | -0.045 | i | -11 | i | i | i | i
CCOc1ccc(Cc2c(Cl)nc(SC)nc2OC)cc1 | i | i | 0.11 | i | -13 | i | i | i | 26%*
COc1ccc2cc(C#N)c(N3CCN(C(=O)c4ccccc4C)CC3)nc2c1 | i | i | -0.62 | i | -12 | i | i | i | i
Clc1ccc(CN2CCN(c3ccccc3)CC2)cn1 | i | i | nt | i | -8 | i | nt | nt | nt
CCOC(=O)[C@H]1[C@H]2COc3cc(OC)ccc3[C@@H]2N2C(=O)c3cc(F)ccc3NC(=O)[C@@]12C | nt | nt | nt | nt | nt | i | nt | nt | nt
CCOc1ccc(NC(=O)CN2C(=O)NC(C)(c3ccc4c(c3)OCCCO4)C2=O)cc1OCC (configuration not stated) | nt | nt | nt | nt | nt | i | nt | nt | nt
Cc1ccc(NS(=O)(=O)c2cc(C(=O)N3CCc4ccccc4C3)ccc2Cl)cc1 | i | i | -1.2 | -12* | -4 | i | i | i | 26%*
CCOC(=O)C1CCCN(S(=O)(=O)CCNC(=O)c2cccc(OC)c2)C1 (configuration not stated) | i | i | nt | i | -18 | i | nt | nt | nt
COc1cccc(/C=C(/C(=O)OCC(=O)NC2CCCC(C)C2C)c2ccccc2)c1 (configuration not stated) | i | 10* | -1.8 | -9.3* | -30 | i | 43%* | i | 44%*
